Reference: the EternaBench riboswitch data

System: MS2 coat protein
Assay: apparent Kd, MS2 coat protein; higher = weaker binding; RNA-MaP array; FMN 200 µM where present
How it was run: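 The apparent Kd comes from binding curves fitted cluster by cluster, filtered, and summarised as a median. Those curves followed SNAP-549-labelled MS2 coat protein from 0.7 or 1.5 nM, doubling to 3 µM, on Illumina sequencing-chip clusters where stalled E. coli RNA polymerase had transcribed the designs, without and then with constant ligand. The buffer was 100 mM Tris-HCl pH 7.5, 80 mM KCl, 4 mM MgCl2, BSA, DTT, yeast tRNA and Tween-20, and green signal was normalised to red-channel RNA signal and control-cluster median Fmax.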

[1] = designed as: ON switch for flavin mononucleotide, no ligand
[2] = ligand present: flavin mononucleotide, designed as: ON switch for flavin mononucleotide
[3] = designed as: OFF switch for flavin mononucleotide, no ligand
[4] = ligand present: flavin mononucleotide, designed as: OFF switch for flavin mononucleotide

| Sequence | apparent Kd [1] [nM] | apparent Kd [2] [nM] | apparent Kd [3] [nM] | apparent Kd [4] [nM] |
| --- | --- | --- | --- | --- |
| GACCGCGAGGAAGGAUAUGGAGCCUUAAAGGCUCCAGAAGGUCCAUAAAGGACAUGAGGAUCACCCAUGUGGUGAGAAGCGGUC | 1720 | 201 | – | – |
| GAGUAGGGAGGAUAUACGUGCUCAAUCCCGGAAAGCGGGAAACAUGAGGAUCACCCAUGUAGAAGGCCCAUAAA | – | – | 82.1 | 46.4 |
| UGAUAGGACAGAGGAUAUGCCGAUAGGAUCUACUAUCGAAGAAUCCUCACAUGAGGAUCACCCAUGUAGAAGGCUGUCCUAUCU | – | – | 23 | 140 |
| AAAAUAAGUGUGAGGAUAUGCUGGUCCUUGGAUCAGCAGAAGGCACAUGAGGAUCACCCAUGUAAUAUAUUUAU | – | – | 84.7 | 295 |
| GUGUACAGAGGAUAUACAUGAGCUAGGAAACUAGCAACUUCACAUGAGGAUCACCCAUGUAGAAGGCUGUACAC | – | – | 26 | 128 |
| GCCAUCGCAUGAGGAUAUCCUCAGCUUUGCUGAGGAGAAGGCAUGUCAAUAGACAUGAGGAUCACCCAUGUAGUUAAGAUGGCA | 692 | 81.3 | – | – |
| CCUCUGUCCGAGGAUAUGAGGUUAACGUGACCGUCAGAAGGCGGAACAUGAGGAUCACCCAUGUUUUGCGCAUG | – | – | 44.2 | 68 |
| AAAACAGUGUAGGAUAUGGCUGGGCUGAAAAUGCUAGAAGGACACACAUGAGGAUCACCCAUGUGACUUCGUGC | – | – | 13.8 | 15.5 |
| ACACGGAAGUCAGGAUAUGUAUCAGCACGAUUGUUACAUGAGGAUCACCCAUGUUUCACGGGCCAACAGAAGGGACAGGGUGGC | 23.6 | 7.82 | – | – |
| UUGUUAUAUGUAGGAUAUGCAUAUUAUUAUUAUGCAGAAGGACAUGAGGAUCACCCAUGUAUGUUGUUGUUAUAUAUUAUAUAU | – | – | 24.8 | 27.8 |
| AUGUUGAGCAGUGUAUUAAUAAAACAUGAGGAUCACCCAUGUAGAAGGCACGAGCUGAUCGCUCGUGAGGAUAUACAUCACUGC | – | – | 5.15 | 5.9 |
| UGGUACUAGGGAGGAUAUGGGAAGAUACAUGAGGAUCACCCAUGUUUAAGAAUUCCGAGAGGCAACUAGAAGGCCCUAGUACCU | 35.7 | 13 | – | – |
| CUAUCGAGGUCACUCGUUAUCACACCAGAAGGGACGGAGGCACAUGAGGAUCACCCAUGUCCUAGUCAGGAUAUGGGUGAGUAG | 25.6 | 5.16 | – | – |
| GUAGAGUAAGGAUAUGCUGAAUAGGAUAGAAUGGUUAGAAAGCAGAAGGUACAUGAGGAUCACCCAUGUAAUGU | – | – | 23.2 | 21.2 |
| GGCUGGCAGCUAGGAUAUGGGCGAUCACAUGAGGAUCACCCAUGUCAACAUCAAAACAAGAUUAACCAGAAGGAGCCGCGGGUU | 18.4 | 76.7 | – | – |
| GGUUGUCAUAGUCAUCCUUUCCGUACAUGAGGAUCACCCAUGUAGGAUAUGCUACUCACAGAGUAGCAGAAGGGCGUGUGUCUU | – | – | 19 | 19.6 |
| ACCGGAGCAGGAUAUACAUGAGGAUCACCCAUGUGAGCCACACAGCUACUAUAUGCAAGUAGAAGGGCUCGGGU | – | – | 74.2 | 120 |
| UUUUUGUCAGGAUAUCUAAUCUAGAUGUUCGCAUCUAGAUUAGAGAAGGGACAUGAGGAUCACCCAUGUAGUUU | – | – | 61.9 | 253 |
| GCUCUUGUCAAGAAGGGCUCGCGGUACGCUGCAGCAGGAUAUUGACAUGAGGAUCACCCAUGUCGACCGGAACAUCAUUGAGGG | – | – | 26.2 | 178 |
| UAUUUAAUCUCAGGAUAUAACAUUACAUACAAAUUAGAAGGGAGAACAUGAGGAUCACCCAUGUACAUGAGGAUCACCCAUGUU | 692 | 576 | – | – |
| AAUAACAAGCAGAAGGGUGAAACGAUAUAGUGCACAGGAUAUGCAAUAAUUCUAAACAUGAGGAUCACCCAUGUCUAGCAUAAA | 28.2 | 9.84 | – | – |
| AGACUGAAUGUUAGGAUAUGGUUUCGGGUCUCGGACCAGAAGGAACAUGAGGAUCACCCAUGUGCCGUGGUUGU | – | – | 29 | 153 |
| GCGGCUAGUGCAGGAUAUCGGCGCGUGUAGCGCCGAGAAGGGCACAUGAGGAUCACCCAUGUGAUCAAUCACUGCUAAGGCCGC | – | – | 4.83 | 4.91 |
| UGAUAGGACAGAGGAUAUACGUGCUAGAGAUACUAGCAAAAUUUCCUCACAUGAGGAUCACCCAUGUAGAAGGCUGUCCUAUCG | – | – | 17.6 | 453 |
| AGGAGGUCAGGAUAUGCAUGGCGGGACUUGCGUCGUGGCGUGCAGAAGGGACAUGAGGAUCACCCAUGUGGAGA | – | – | 86.1 | 220 |
| CCUAGUUGGUAAGGAUAUCCUACACUAUUCUGACCCGUGCAAGCUACAUGAGGAUCACCCAUGUGGGAGAAGGUGCGUCAACAU | – | – | 10.1 | 10.2 |
| UAUGUUAGCACAGGAUAUUGUUAUUAUUUAAUUCAAGAAGGGUGUACAUGAGGAUCACCCAUGUUAUGGUUUUAUCUUUUACAA | – | – | 1280 | 457 |
| CGCAUGUAAGGAUAUUAGUAGUAGUCAGAAUAGACUAUUACUGAGAAGGUACAUGAGGAUCACCCAUGUUAGCG | – | – | 117 | 592 |

| Sequence | apparent Kd [1] [nM] | apparent Kd [2] [nM] | apparent Kd [3] [nM] | apparent Kd [4] [nM] |
| --- | --- | --- | --- | --- |
| AUCCGGCGUGUAGGAUAUGGAAAAGAUAAGGAUCCAGAAGGACAUGAGGAUCACCCAUGUACAUGUAAACAGUCAUCACCGGAA | – | – | 35.3 | 50.9 |
| GUGCCAUAUGAGAAGGCGAUCAUGAAACAUGAUCGAGGAUAUCAUGAAAACAUGAGGAUCACCCAUGUAUGGGUAUUAAGGUAC | 64.3 | 28.9 | – | – |
| GGGAAGUGAGGAUAUAUGAGAGAGGCUGAACCGGACGAGAAGUAGAAGGCACAUGAGGAUCACCCAUGUAGGGA | – | – | 118 | 86 |
| GUAGCUAUCGGAGGAUAUUCAUACCGCAAACGGACAUGAGGAUCACCCAUGUGGCGAAAGCAUUGGGAGAAGGCCGAUAGCUAC | 22.5 | 5.68 | – | – |
| CCGUUACAUGAGGAUCACCCAUGUGAGGAUAUCGAUGUGACUGGCAGCGUGCGGGACUCGAGAAGGCACUUGGC | – | – | 74.6 | 58.5 |
| GCAAGAAUAGGAUAUACACCGUGUCAGCUUCUAUACAUCGCACAUGAGGAUCACCCAUGUAGAAGGGUUCUCUG | – | – | 236 | 217 |
| AAAACUGGAGGAUAUACAUGAGGAUCACCCAUGUGUGGAUGGGCUGUGUCGGCGUCAGGUAGAAGGCCACAAAA | – | – | 70 | 130 |
| ACCUUAAAAGUGAGGAUAUCUAGGGCCAAAUGGCCGGAGAAGGCACAUGAGGAUCACCCAUGUAACGCCAUGGA | – | – | 13.7 | 43.7 |
| GUAUCUUAUGAGAAGGCGAUCAUGAAACAUGAUCGAGGAUAUCAUGUAAACAUGAGGAUCACCCAUGUAUGGGUAUUAUGGUAU | 95 | 80.2 | – | – |
| GGGCGACAUGAGGAUCACCCAUGUCAGGAUAUCGGGCCCGGGCCGAAAGGCCCGGGCCCGAGAAGGGACAGCCC | – | – | 18.8 | 16.6 |
| GGGUACAUGGGAGGAUAUCCUCAAGAGACAUGAGGAUCACCCAUGUAUUAUAUGCCUCAUGGCAUGGAGAAGGCCCAUGUACCG | 188 | 160 | – | – |
| UUGGACAGCUAGAGCUGCUAAGUACAUGAGGAUCACCCAUGUCAGGAUAUCCUUCCGCAAUGCGAGGAGAAGGGACAGGGUCCC | – | – | 75.4 | 179 |
| GCCAUCGCAUGAGGAUAUGCUCCCGUUUCGGGAGCAGAAGGCAUGUCAUAAGACAUGAGGAUCACCCAUGUAGAUAAGGUGGCA | 337 | 12.7 | – | – |
| AGGUAAGACUUAAUUGUGCUGGUGAGAAGGCAAAUGGUUGUGACCAACAUGAGGAUCACCCAUGUUGAGGAUAUCAUCGGUAUC | – | – | 86.2 | 361 |
| UUUGCAACAUGAGGAUCACCCAUGUAGGAUAUCGCUAUUGUAAUCAUGAAACAUGAUUACAAUAGCGAGAAGGACAUAUGUCCC | – | – | 7.56 | 8.59 |
| AUGUAGUAAGGAUAUAGAAAGAAGGAGUAAGAUAGAGAGUUCUAGAAGGUACAUGAGGAUCACCCAUGUUGGAG | – | – | 29 | 26.4 |
| UUACUACAUGAGGAUCACCCAUGUCAGGAUAUUGUAUAUACCUUGGAAUACGUGUCUACAAGAAGGGACUAUAU | – | – | 23.7 | 22.5 |
| GUCAGCUCGUGAGGAUAUGCAUCACUGCUUCGGCAGUGUAUUAAGAUCACAUGAGGAUCACCCAUGUAGAAGGCACGAGCUGAU | – | – | 7.3 | 41.7 |
| AGCUACGUUUCGUAGCAGCUAGGUGAGGAUAUUCAAUUUUUCACAUGAGGAUCACCCAUGUAAAAGAAGAAGGCGCCUAGAAAG | 4.28 | 4.25 | – | – |
| GUAUAGGACAGAGGAUAUACGUGCUAGAGAUACUAGCAAAAUUUCCUCACAUGAGGAUCACCCAUGUAGAAGGCUGUCCUAUCG | – | – | 17.1 | 498 |
| AUGAGCCGAGGAGGAUAUGACGGGUGCUAAAUCACAUGAGGAUCACCCAUGUCAGAAGGCCUCGCCAUAUUUGAUGCUUUAGAG | – | – | 201 | 9.55 |
| CAUUAACUACAAUUACAUGAGGAUCACCCAUGUUUUGGGAUGCAGGAUAUGUGGUAUAUUAAUUAACAGAAGGGCAAUAAUUUU | 41.5 | 36.7 | – | – |
| AAAAAGGCAGGAUAUACAUGAGGAUCACCCAUGUAAAGAAAGAAAGAGGUGAAAGAAAGUAGAAGGGCCAAAAA | – | – | 160 | 179 |
| GUAUGAGCGAUAGGAUAUACUGAGAUUGAAUGGGUAGAAGGAUCUCUUGUGGGAAAGACAUGAGGAUCACCCAUGUCACGGACC | 186 | 100 | – | – |
| UGCCGUUUAGGAUAUACAUGAGGAUCACCCAUGUGACACACAUAUUUUACAAAACCAUGUAGAAGGAAACGGCA | – | – | 104 | 512 |
| CCUCCACAUGAGGAUCACCCAUGUCAGGAUAUCGUGUGUUUUUUUUCGGUCUUGCGUGCGAGAAGGGACGUCUU | – | – | 35.6 | 39.4 |
| UCAGGCUUCGAGAAGGACAUGAGGAUCACCCAUGUUAACAUGAAGCAGCCGUGAGGCUGCAUCAUGUAGGAUAUCGGAGUCUGC | – | – | 5.44 | 6.09 |
